In ChEMBL document CHEMBL1155195 (J Med Chem, 2009):
pIC50, pKd: −log10 of the molar value. Activity calls are given as the source filed them. The calls are words filed in the database; no cut-off is given here.

What was measured:
[1] = system: U-937; assay: Cytotoxicity against human U937 cells after 72 hrs by sulforhodamine B assay; type: functional, cell-based; details: U-937, 72 h
[2] = Binding affinity to zinc assessed as formation of zinc-compound complex by EGTA fluorescence titration assay
[3] = system: U-937; assay: Induction of apoptosis in human U937 cells assessed as viable cells at 50 uM after 12 hrs by FITC-conjugated annexin V and propidium iodide staining-based flow cytometry; type: functional; details: U-937, 12 h, read-out: Activity
Summary of the method: (§1)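 U-937 cells incubated with compound at 50 μM or vehicle for 12 hours, then co-stained with propidium iodide and FITC-labeled Annexin V; Annexin V-positive/PI-negative cells scored as early apoptotic.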

[4] = system: U-937; assay: Induction of apoptosis in human U937 cells assessed as early apoptotic cells at 50 uM after 12 hrs by FITC-conjugated annexin V and propidium iodide staining-based flow cytometry; type: functional; summary of the method: as §1
[5] = system: U-937; assay: Induction of apoptosis in human U937 cells assessed as late apoptotic cells at 50 uM after 12 hrs by FITC-conjugated annexin V and propidium iodide staining-based flow cytometry; type: functional; summary of the method: as §1
[6] = system: U-937; assay: Induction of apoptosis in human U937 cells assessed as non-viable necrotic cells at 50 uM after 12 hrs by FITC-conjugated annexin V and propidium iodide staining-based flow cytometry; type: functional; summary of the method: as §1
[7] = biological target: T1, Caspase-3 (Homo sapiens) (UniProt P42574); assay: Activation of 6xHis-tagged recombinant caspase 3 expressed in Escherichia coli BL21 (DE3) at 50 uM after 30 mins in presence of zinc ion
T1 sequence (whole entry): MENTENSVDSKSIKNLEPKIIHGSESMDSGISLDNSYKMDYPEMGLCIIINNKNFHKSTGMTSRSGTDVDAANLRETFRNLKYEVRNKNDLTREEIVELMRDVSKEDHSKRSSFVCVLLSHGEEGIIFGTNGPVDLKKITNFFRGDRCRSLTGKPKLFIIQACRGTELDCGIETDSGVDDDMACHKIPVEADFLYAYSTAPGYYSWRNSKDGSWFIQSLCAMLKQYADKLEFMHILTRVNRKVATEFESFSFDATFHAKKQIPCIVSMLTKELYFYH

[8] = system: SK-MEL-5; assay: Zinc chelating activity in human SK-MEL-5 cells assessed as appearance of punctate cytoplasmic staining pattern at 25 uM after 1 hr by immunofluorescent staining-based confocal microscopy; type: functional, cell-based
Summary of the method: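 Live SK-MEL-5 cells incubated 1 hour with 25 μM fluorescent derivative, washed with phenol red-free medium, incubated 2 further hours; DNA stained with SYBR green; imaged by multiphoton confocal microscopy for subcellular, punctate cytoplasmic fluorescence.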

[9] = biological target: T1, Caspase-3 (Homo sapiens); assay: Induction of procaspase 3 activation in human SK-MEL-5 cells assessed as caspase 3 cytoplasmic colocalization at 25 uM after 1 hr by immunofluorescent staining-based confocal microscopy; type: cell-based
Summary of the method: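 SK-MEL-5 cells given DMSO or 25 μM compound for 1 hour, washed with phenol red-free medium, incubated 2 more hours, fixed, stained with rabbit anti-caspase-3 antibody (recognizes procaspase-3 and caspase-3) plus anti-rabbit Alexa Fluor 647 secondary, mounted and imaged by multiphoton confocal microscopy.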

[10] = biological target: T1, Caspase-3 (Homo sapiens); assay: Induction of procaspase 3 activation in human SK-MEL-5 cells assessed as caspase 3 cytoplasmic colocalization at 25 uM after 1 hr by immunofluorescent staining-based confocal microscopy in presence of 25 uM caspase 3/7 inhibitor FAM-DEVD-fmk; type: cell-based
Summary of the method: (§2)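 Live SK-MEL-5 cells treated with DMSO or compound (25 μM) together with FAM-DEVD-fmk (25 μM), a fluorescent irreversible active-site caspase-3/-7 label, for 1 hour; washed in phenol red-free medium, incubated 2 hours further, then imaged by multiphoton confocal microscopy.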

[11] = biological target: T1, Caspase-3 (Homo sapiens); assay: Inhibition of 6xHis-tagged recombinant caspase 3 expressed in Escherichia coli BL21 (DE3) at 10 uM after 30 mins in absence of zinc ion
[12] = biological target: T1, Caspase-3 (Homo sapiens); assay: Induction of procaspase 3 activation in human SK-MEL-5 cells at 25 uM after 1 hr by immunofluorescent staining-based confocal microscopy in presence of 25 uM caspase 3/7 inhibitor FAM-DEVD-fmk; type: cell-based; summary of the method: as §2

Compound	pIC50 [1]	pKd [2]	further results
C=CCc1cccc(/C=N/NC(=O)CN2CCN(Cc3ccc(OC)cc3)CC2)c1O	5.57	7.33	–
C=CCc1cccc(/C=N/NC(=O)CN2CCN(Cc3cc(OC)ccc3OC)CC2)c1O	6.00	7.41	–
O=C(CN1CCN(Cc2ccccc2)CC1)NCc1ccccc1O	< 4.00	< 5.00	–
C=CCc1cc(/C=N/NC(=O)CN2CCN(Cc3ccccc3)CC2)c(O)c(CC=C)c1	5.74	7.37	–
C=CCc1cccc(/C=N/NC(=O)CN2CCN(Cc3ccccc3)CC2)c1OC	4.49	< 5.00	–
O=C(CN1CCN(Cc2ccccc2)CC1)N/N=C/c1ccccc1SSc1ccccc1/C=N/NC(=O)CN1CCN(Cc2ccccc2)CC1	< 4.00	< 5.00	–
COC(=O)c1ccccc1/C=N/NC(=O)CN1CCN(Cc2ccccc2)CC1	< 4.00	< 5.00	–
COc1ccc(OC)c(CN2CCN(CC(=O)N/N=C/c3ccccc3O)CC2)c1	4.92	7.19	–
O=C(CN1CCN(Cc2ccccc2)CC1)N/N=C/c1ccccc1Cl	4.24	< 5.00	–
C=CCc1cccc(/C=N/NC(=O)CN2CCN(Cc3cccnc3)CC2)c1O	4.85	7.21	–
CSc1ccccc1/C=N/NC(=O)CN1CCN(Cc2ccccc2)CC1	4.21	< 5.00	–
C=CCc1cccc(/C=N/NC(=O)CN2CCN(Cc3ccncc3)CC2)c1O	4.68	7.10	–
C=CCc1cccc(/C=N/NC(=O)CN2CCC(Cc3ccccc3)CC2)c1O	5.57	7.31	viability at 50 µM [3]: 49%; Activity [4]: 41%; Activity [5]: 10%; Activity [6]: 0%
C=CCc1cccc(/C=N/NC(=O)CN2CCN(Cc3cccc(Cn4cc(CNC(=O)Cc5c(C)c6cc(S(=O)(=O)O)c(N)cc6oc5=O)nn4)c3)CC2)c1O	4.83	7.21	Activity [7]: 20%; Activity [8]: Active; Activity [9]: Active; Activity [10]: Active
O=C(CN1CCN(Cc2ccccc2)CC1)N/N=C/c1ccccc1	< 4.00	< 5.00	–
C=CCc1cccc(/C=N/NC(=O)CN2CCN(Cc3ccc(F)cc3)CC2)c1O	5.70	7.32	viability at 50 µM [3]: 62%; Activity [4]: 30%; Activity [5]: 8%; Activity [6]: 0%
O=C(CN1CCN(Cc2ccccc2)CC1)N/N=C/c1ccccc1S	< 4.00	< 5.00	–
C=CCc1cccc(/C=N/NC(=O)CC2CCN(Cc3ccccc3)CC2)c1O	5.55	7.36	inhibition [11]: Active
C=CCc1cccc(CNNC(=O)CN2CCN(Cc3ccccc3)CC2)c1O	4.23	< 5.00	–
C=CCc1cccc(/C=N/NC(=O)CC2CCN(C(=O)OC(C)(C)C)CC2)c1O	5.19	7.32	inhibition [11]: Active
O=C(CN1CCN(Cc2ccccc2)CC1)N/N=C/c1ccccc1C(=O)O	< 4.00	< 5.00	–
C=CCc1cccc(/C=N/NC(=O)CN2CCN(Cc3cccc([N+](=O)[O-])c3)CC2)c1O	5.34	7.35	–
O=C(CN1CCN(Cc2ccccc2)CC1)NCCc1ccccc1O	< 4.00	< 5.00	–
C=CCc1cccc(/C=N/N(C)C(=O)CN2CCN(Cc3ccccc3)CC2)c1O	4.66	< 5.00	–
Nc1ccccc1/C=N/NC(=O)CN1CCN(Cc2ccccc2)CC1	< 4.00	< 5.00	–
C=CCc1cccc(/C=N/NC(=O)CN2CCN(Cc3ccccc3)CC2)c1O [PAC-1]	5.32	7.28	viability at 50 µM [3]: 58%; Activity [4]: 31%; Activity [5]: 11%; Activity [9]: Active; Activity [12]: Active; Activity [6]: 0%
